# Laboratory results from ChEMBL document CHEMBL4339195, “Di-aryl Sulfonamide Motif Adds π-Stacking Bulk in Negative Allosteric Modulators of the NMDA Receptor” (ACS Med Chem Lett, 2019).
# Columns and labels:
# [1] = molecular target: Glutamate NMDA receptor; Grin1/Grin2c (Rattus norvegicus, UniProt P35439+Q00961); assay: Negative allosteric modulation of recombinant rat GluN1/GluN2C expressed in Xenopus laevis oocytes assessed as inhibition of glutamate/glycine-induced current response at -40 mV holding potential by two-electrode voltage clamp method; format: cell-based
# Outline: (§1)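 Oocytes recorded while the drug is co-applied with a maximally effective 100 µM glutamate plus 30 µM glycine. Response is expressed as percent of the glutamate/glycine control. IC50 comes from a Hill fit to the average composite concentration-response curve. 8-16 oocytes from 2-3 frogs per compound and receptor.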
# [2] = molecular target: Ionotropic glutamate receptor NMDA 1/2D (Rattus norvegicus, UniProt P35439+Q62645); assay: Negative allosteric modulation of recombinant rat GluN1/GluN2D expressed in Xenopus laevis oocytes assessed as inhibition of glutamate/glycine-induced current response at -40 mV holding potential by two-electrode voltage clamp method; format: cell-based; outline: as §1
# [3] = molecular target: Glutamate NMDA receptor; Grin1/Grin2c (Rattus norvegicus) (UniProt P35439+Q00961); assay: Negative allosteric modulation of recombinant rat GluN1/GluN2C expressed in Xenopus laevis oocytes assessed as inhibition of glutamate/glycine-induced current response at 30 uM at -40 mV holding potential by two-electrode voltage clamp method relative to glutamate/glycine; format: cell-based; conditions: values are per cent of control; outline: as §1
# [4] = molecular target: Glutamate NMDA receptor; Grin1/Grin2b (Rattus norvegicus, UniProt P35439+Q00960); assay: Negative allosteric modulation of recombinant rat GluN1/GluN2B expressed in Xenopus laevis oocytes assessed as inhibition of glutamate/glycine-induced current response at -40 mV holding potential by two-electrode voltage clamp method; format: cell-based; outline: as §1
# [5] = molecular target: Glutamate receptor 1 (Rattus norvegicus) (UniProt P19490); assay: Negative allosteric modulation of recombinant rat GluA1 expressed in Xenopus laevis oocytes assessed as inhibition of glutamate-induced current response at 30 uM at -40 mV holding potential by two-electrode voltage clamp method relative to glutamate alone; format: cell-based
# Outline: (§2)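 Oocyte two-electrode voltage clamp at -40 mV holding. Test compound co-applied with agonist; response given as percent of the mean of control and recovery currents to agonist alone. Agonists: 100 µM glutamate (AMPA, kainate), 100 µM GABA (GABA receptors), 100 µM glycine (glycine receptor), 100 µM serotonin (5-HT3A), 9 µM ATP (P2X), 1 µM acetylcholine (nicotinic).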
# Homo sapiens = species on record: Homo sapiens; assay: Negative allosteric modulation of human GluA2 R607Q mutant expressed in Xenopus laevis oocytes assessed as inhibition of glutamate-induced current response at 30 uM at -40 mV holding potential by two-electrode voltage clamp method relative to glutamate alone; format: cell-based; outline: as §2
# [6] = tested on: Glutamate receptor 3 (Homo sapiens), P42263 [L513Y]; assay: Negative allosteric modulation of human GluA3 L513Y mutant expressed in Xenopus laevis oocytes assessed as inhibition of glutamate-induced current response at 30 uM at -40 mV holding potential by two-electrode voltage clamp method relative to glutamate alone; format: cell-based; outline: as §2
# [7] = tested on: Glutamate receptor 4 (Homo sapiens), P48058 [L505Y]; assay: Negative allosteric modulation of human GluA4 L505Y mutant expressed in Xenopus laevis oocytes assessed as inhibition of glutamate-induced current response at 30 uM at -40 mV holding potential by two-electrode voltage clamp method relative to glutamate alone; format: cell-based; outline: as §2
# [8] = molecular target: P2X receptor (Homo sapiens) (UniProt P51575+Q99571+Q9UBL9+O15547+P56373+Q99572+Q93086); assay: Negative allosteric modulation of human P2X expressed in Xenopus laevis oocytes assessed as inhibition of ATP-induced current response at 30 uM at -40 mV holding potential by two-electrode voltage clamp method relative to ATP alone; format: cell-based; outline: as §2
# Rattus norvegicus [9] = species on record: Rattus norvegicus; assay: Negative allosteric modulation of rat GABAA alpha1beta2gamma2S expressed in Xenopus laevis oocytes assessed as inhibition of GABA-induced current response at 30 uM at -40 mV holding potential by two-electrode voltage clamp method relative to GABA alone; format: cell-based; outline: as §2
# Rattus norvegicus [10] = species on record: Rattus norvegicus; assay: Negative allosteric modulation of rat GABAA rho expressed in Xenopus laevis oocytes assessed as inhibition of GABA-induced current response at 30 uM at -40 mV holding potential by two-electrode voltage clamp method relative to GABA alone; format: cell-based; outline: as §2
# [11] = molecular target: T1, Glycine receptor subunit alpha-1 (Rattus norvegicus) (UniProt P07727); assay: Negative allosteric modulation of rat glycine alpha1 expressed in Xenopus laevis oocytes assessed as inhibition of glycine-induced current response at 30 uM at -40 mV holding potential by two-electrode voltage clamp method relative to glycine alone; format: cell-based; outline: as §2
# T1 sequence (whole entry): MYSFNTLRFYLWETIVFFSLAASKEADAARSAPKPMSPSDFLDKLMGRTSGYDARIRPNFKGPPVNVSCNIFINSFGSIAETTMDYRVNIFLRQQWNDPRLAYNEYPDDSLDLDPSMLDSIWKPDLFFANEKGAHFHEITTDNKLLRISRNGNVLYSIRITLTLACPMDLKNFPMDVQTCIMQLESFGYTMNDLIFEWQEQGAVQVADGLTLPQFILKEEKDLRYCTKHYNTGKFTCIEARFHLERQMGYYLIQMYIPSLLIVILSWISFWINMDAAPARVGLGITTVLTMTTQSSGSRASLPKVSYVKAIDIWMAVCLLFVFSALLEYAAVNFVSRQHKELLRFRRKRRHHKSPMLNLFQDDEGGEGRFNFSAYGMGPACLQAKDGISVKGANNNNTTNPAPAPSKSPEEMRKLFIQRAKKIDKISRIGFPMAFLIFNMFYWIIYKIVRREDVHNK
# [12] = molecular target: T2, 5-hydroxytryptamine receptor 3A (Rattus norvegicus) (UniProt P35563); assay: Negative allosteric modulation of rat 5HT3A expressed in Xenopus laevis oocytes assessed as inhibition of serotonin-induced current response at 30 uM at -40 mV holding potential by two-electrode voltage clamp method relative to serotonin alone; format: cell-based; outline: as §2
# T2 sequence (whole entry): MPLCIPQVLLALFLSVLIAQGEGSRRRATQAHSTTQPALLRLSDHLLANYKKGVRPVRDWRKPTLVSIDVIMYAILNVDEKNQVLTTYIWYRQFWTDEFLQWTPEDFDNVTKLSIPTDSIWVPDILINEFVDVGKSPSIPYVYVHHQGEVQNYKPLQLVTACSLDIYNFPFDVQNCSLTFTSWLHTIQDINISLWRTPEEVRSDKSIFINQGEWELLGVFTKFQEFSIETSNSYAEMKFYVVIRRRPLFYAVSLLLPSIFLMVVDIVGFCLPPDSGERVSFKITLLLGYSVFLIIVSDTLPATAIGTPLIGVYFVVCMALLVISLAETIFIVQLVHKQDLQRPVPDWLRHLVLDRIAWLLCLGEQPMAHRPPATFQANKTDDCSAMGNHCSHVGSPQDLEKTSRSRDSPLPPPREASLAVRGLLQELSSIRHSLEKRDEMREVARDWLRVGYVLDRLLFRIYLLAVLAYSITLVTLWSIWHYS
# [13] = molecular target: Glutamate NMDA receptor; Grin1/Grin2a (Rattus norvegicus) (UniProt P35439+Q00959); assay: Negative allosteric modulation of recombinant rat GluN1/GluN2A expressed in Xenopus laevis oocytes assessed as residual glutamate/glycine-induced current response at 30 uM at -40 mV holding potential by two-electrode voltage clamp method relative to glutamate/glycine
# Sequence of Glutamate receptor 4 (Homo sapiens), P48058 [L505Y] (P48058 whole entry L505Y): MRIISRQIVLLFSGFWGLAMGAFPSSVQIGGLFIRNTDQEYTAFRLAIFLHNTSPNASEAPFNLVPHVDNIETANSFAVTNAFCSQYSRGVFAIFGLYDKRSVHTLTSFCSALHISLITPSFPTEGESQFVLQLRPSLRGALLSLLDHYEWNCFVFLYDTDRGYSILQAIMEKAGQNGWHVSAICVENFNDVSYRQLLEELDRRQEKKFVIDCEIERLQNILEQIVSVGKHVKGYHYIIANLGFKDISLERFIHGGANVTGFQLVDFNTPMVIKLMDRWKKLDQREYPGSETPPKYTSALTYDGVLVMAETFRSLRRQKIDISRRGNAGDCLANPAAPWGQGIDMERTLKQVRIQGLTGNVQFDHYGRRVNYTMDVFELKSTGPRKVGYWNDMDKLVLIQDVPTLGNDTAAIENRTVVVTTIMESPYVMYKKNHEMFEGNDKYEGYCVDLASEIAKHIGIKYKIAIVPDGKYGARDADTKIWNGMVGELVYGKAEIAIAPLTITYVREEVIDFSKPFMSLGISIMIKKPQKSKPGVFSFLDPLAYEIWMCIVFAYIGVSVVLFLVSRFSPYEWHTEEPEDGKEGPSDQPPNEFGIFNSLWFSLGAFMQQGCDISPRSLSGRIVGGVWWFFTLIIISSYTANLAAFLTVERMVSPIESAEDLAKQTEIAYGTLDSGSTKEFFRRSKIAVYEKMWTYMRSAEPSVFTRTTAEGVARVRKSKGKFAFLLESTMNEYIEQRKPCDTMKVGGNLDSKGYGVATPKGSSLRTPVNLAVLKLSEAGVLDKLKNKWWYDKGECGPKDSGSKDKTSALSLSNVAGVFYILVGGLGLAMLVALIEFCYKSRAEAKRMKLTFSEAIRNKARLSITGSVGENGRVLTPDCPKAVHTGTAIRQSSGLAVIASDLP
# Sequence of Glutamate receptor 1 (Rattus norvegicus) (P19490 whole entry): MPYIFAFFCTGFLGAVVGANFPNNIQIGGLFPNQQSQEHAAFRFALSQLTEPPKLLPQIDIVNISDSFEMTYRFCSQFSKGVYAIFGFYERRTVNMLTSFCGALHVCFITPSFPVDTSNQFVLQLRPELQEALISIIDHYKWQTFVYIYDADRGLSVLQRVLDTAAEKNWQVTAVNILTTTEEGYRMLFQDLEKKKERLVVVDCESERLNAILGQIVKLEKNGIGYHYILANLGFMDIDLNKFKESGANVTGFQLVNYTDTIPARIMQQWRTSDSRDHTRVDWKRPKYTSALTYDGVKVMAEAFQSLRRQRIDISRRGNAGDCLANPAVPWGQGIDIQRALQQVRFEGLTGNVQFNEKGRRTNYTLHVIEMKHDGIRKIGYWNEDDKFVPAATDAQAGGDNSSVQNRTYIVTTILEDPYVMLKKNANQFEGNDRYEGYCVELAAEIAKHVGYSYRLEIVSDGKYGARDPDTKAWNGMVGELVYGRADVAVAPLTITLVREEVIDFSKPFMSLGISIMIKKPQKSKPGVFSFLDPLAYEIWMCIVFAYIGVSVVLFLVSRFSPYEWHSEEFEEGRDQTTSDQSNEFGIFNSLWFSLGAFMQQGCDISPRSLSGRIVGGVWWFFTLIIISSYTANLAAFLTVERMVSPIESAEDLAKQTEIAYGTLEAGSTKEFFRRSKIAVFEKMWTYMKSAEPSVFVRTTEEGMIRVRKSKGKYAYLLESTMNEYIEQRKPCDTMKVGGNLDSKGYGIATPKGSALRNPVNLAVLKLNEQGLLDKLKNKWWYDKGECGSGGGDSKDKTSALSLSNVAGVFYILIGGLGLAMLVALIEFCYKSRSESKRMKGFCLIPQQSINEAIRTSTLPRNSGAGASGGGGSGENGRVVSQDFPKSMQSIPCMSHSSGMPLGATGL
# Sequence of Glutamate NMDA receptor; Grin1/Grin2b (Q00960 whole entry, other chains not shown): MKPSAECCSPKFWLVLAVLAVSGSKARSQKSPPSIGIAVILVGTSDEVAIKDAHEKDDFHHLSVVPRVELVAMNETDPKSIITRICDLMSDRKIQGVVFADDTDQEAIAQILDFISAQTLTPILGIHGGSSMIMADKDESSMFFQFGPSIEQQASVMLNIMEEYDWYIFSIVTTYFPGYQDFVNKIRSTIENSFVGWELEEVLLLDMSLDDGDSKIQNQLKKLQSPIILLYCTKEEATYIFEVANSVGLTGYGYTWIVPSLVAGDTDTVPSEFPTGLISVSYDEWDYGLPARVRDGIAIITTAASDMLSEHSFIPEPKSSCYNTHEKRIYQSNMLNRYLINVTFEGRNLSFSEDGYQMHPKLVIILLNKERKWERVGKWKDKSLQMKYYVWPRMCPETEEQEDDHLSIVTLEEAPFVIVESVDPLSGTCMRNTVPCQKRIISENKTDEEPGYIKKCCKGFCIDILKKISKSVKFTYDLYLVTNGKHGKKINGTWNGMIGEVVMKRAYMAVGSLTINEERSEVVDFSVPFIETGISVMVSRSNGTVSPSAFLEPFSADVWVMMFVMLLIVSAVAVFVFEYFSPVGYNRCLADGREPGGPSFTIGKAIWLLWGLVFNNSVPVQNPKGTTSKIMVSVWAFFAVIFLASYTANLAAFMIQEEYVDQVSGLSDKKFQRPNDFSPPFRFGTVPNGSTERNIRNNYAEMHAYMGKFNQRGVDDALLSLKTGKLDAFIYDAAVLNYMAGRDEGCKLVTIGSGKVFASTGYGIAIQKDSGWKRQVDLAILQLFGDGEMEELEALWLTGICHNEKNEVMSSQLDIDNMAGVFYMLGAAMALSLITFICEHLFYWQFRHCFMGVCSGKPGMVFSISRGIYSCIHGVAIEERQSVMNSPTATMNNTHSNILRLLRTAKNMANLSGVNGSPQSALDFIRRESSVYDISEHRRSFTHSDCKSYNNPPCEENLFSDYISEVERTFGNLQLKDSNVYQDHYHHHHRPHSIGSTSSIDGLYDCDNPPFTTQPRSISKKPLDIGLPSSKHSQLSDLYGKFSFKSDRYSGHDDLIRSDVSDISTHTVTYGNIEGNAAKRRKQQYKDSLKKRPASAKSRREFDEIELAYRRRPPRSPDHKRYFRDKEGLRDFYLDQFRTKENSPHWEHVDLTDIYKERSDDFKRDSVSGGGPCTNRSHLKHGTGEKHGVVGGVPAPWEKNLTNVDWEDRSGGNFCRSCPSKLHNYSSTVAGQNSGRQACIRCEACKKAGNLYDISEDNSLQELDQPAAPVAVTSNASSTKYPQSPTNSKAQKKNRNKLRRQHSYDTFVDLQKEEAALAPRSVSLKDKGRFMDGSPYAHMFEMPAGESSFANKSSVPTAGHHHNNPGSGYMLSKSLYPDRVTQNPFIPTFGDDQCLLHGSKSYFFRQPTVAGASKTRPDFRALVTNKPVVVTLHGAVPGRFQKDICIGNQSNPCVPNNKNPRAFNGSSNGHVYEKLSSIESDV
# Sequence of Glutamate receptor 3 (Homo sapiens), P42263 [L513Y] (P42263 whole entry L513Y): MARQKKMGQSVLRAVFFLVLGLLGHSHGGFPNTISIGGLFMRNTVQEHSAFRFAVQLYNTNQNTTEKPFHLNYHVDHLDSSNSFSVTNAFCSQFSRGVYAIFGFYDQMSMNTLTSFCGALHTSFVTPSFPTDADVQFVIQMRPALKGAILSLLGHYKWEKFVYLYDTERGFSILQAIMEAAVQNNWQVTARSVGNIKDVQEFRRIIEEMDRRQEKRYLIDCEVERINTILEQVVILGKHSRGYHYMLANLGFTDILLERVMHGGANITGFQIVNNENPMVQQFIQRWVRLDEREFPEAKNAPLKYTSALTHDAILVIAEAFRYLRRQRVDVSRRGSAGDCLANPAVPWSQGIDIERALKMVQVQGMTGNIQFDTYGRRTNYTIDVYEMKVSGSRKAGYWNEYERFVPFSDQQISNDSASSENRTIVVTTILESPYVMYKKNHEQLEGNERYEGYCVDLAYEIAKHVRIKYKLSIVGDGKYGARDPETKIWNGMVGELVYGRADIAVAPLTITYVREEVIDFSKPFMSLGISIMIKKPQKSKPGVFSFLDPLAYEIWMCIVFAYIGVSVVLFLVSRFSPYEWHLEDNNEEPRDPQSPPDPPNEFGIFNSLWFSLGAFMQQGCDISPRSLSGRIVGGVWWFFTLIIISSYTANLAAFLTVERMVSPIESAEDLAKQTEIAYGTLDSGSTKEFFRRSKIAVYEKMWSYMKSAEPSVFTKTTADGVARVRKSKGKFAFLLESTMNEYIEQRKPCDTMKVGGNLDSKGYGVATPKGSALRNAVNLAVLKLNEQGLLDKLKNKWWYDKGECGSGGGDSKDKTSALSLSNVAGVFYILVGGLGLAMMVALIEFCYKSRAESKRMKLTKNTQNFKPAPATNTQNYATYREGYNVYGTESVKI
smiles,measurement,setting,value
CCN(CC)C(=O)Oc1ccc(C(=O)Nc2cccc(CCNS(=O)(=O)c3ccccc3)c2)cc1,IC50,[1],2400 nM
same,IC50,[2],1700 nM
same,residual activity,[3],9%
same,IC50,[4],7600 nM
same,inhibition,[5],79%
same,inhibition,Homo sapiens,95%
same,inhibition,[6],86%
same,inhibition,[7],86%
same,inhibition,[8],80%
same,inhibition,Rattus norvegicus [9],90%
same,inhibition,Rattus norvegicus [10],98%
same,inhibition,[11],30%
same,inhibition,[12],20%
same,residual activity,[13],85%
